Experimental data as given in article PMC6980694 (European journal of medicinal chemistry, 2019).

How the values were obtained:
[1] = Cytotoxicity to Vero cells; format: cell-based; conditions: monkey, Vero kidney cells
[2] = system: Zika virus (PRVABC59 strain); format: cell-based; conditions: for anti-Zika activity (in words): PRVABC59 strain, MOI 1, SNB-19 cells 24 h, titer in Vero cells 48 h
Outline: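 SNB-19 cells, pretreated 1 h with graded compound concentrations (0.1% DMSO final), then infected with C6/36-derived ZIKV at MOI 1. Supernatants were harvested 24 h post-infection and focus-titered on confluent Vero cells: 2 h inoculation, methylcellulose overlay for 48 h, 4G2 antibody with HRP/DAB staining, foci counted.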

C=C1CC[C@@H]2[C@](C)(CO)[C@H](O)CC[C@@]2(C)[C@@H]1C/C=C1/C(=O)OC[C@H]1Oc1c(Cl)cc(Cl)c2cccnc12 [Compound 16b, (14α)-(Quinolyl-5’,7’-dichloro-8’-oxy)andrographolide]
CC50 at 48 h [1]: 58.6 µM

C=C1CC[C@@H]2[C@]3(C)COC(C)(C)O[C@@H]3CC[C@@]2(C)[C@@H]1C/C=C1/C(=O)OC[C@H]1Oc1c(Cl)cc(Cl)c2cccnc12 [Compound 15b, (14α)-(Quinolyl-5’,7’-dichloro-8’-oxy)-3,19-acetonylidene andrographolide]
anti-Zika activity (in words) [2]: do not show anti-Zika activity

C=C1CC[C@@H]2[C@](C)(CO)[C@H](O)CC[C@@]2(C)[C@@H]1C/C=C1/C(=O)OC[C@@H]1Oc1cccc2cccnc12 [Compound 3]
safety/selectivity index (SI) ([2]; cell line not specified, CC50 in SNB-19 and Vero vs EC50): > 16

C=C1CC[C@@H]2[C@](C)(CO)[C@H](O)CC[C@@]2(C)[C@@H]1C/C=C1/C(=O)OC[C@H]1Oc1ccnc2ccccc12 [Compound 7]
CC50 at 48 h [1]: 22.3 µM

C=C1CC[C@@H]2[C@](C)(CO)[C@H](O)CC[C@@]2(C)[C@@H]1C/C=C1/C(=O)OC[C@@H]1Oc1ccnc2ccccc12 [Compound 6]
anti-Zika activity (in words) [2]: inactive

C=C1CC[C@@H]2[C@]3(C)COC(C)(C)O[C@@H]3CC[C@@]2(C)[C@@H]1C/C=C1/C(=O)OC[C@@H]1Oc1c(Cl)cc(Cl)c2cccnc12 [Compound 15a, (14β)-(Quinolyl-5’,7’-dichloro-8’-oxy)-3,19-acetonylidene andrographolide]
anti-Zika activity (in words) [2]: do not show anti-Zika activity
